# Source: PubChem BioAssay (several laboratories)
# VIM-2 inhibitor: blocks Pseudomonas aeruginosa VIM-2 metallo-beta-lactamase; purified VIM-2, nitrocefin hydrolysis, epi-absorbance fluorescence; inhibition, % at 5.6 µM; 0.89% of 290,000 active;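 active = inhibition above the mean of all tested compounds plus 3 SD, cutoff set per screening run, cut at about 7.5% in these data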;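 note: red hydrolysis product quenches plate fluorescence so inhibitors raise well fluorescence; 0% = enzyme with DMSO and 100% = DMSO without enzyme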
# Runt-CBFb FRET: inhibitors of human RUNX1 Runt domain binding to CBFb | Q01196+Q13951 | Cerulean-Runt/Venus-CBFb FRET ratio 530/480, 1 h | inhibition, % at 20 µM | 0.46% of 220,000 active | AID 1496;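 active = inhibition over about 50% at 20 µM in the single-dose screen, limit read from the data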;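 note: 0% = DMSO wells and 100% = excess unlabeled CBFb competitor control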
# Target sequence (Q01196 whole entry, looked up, the tested form may be a part): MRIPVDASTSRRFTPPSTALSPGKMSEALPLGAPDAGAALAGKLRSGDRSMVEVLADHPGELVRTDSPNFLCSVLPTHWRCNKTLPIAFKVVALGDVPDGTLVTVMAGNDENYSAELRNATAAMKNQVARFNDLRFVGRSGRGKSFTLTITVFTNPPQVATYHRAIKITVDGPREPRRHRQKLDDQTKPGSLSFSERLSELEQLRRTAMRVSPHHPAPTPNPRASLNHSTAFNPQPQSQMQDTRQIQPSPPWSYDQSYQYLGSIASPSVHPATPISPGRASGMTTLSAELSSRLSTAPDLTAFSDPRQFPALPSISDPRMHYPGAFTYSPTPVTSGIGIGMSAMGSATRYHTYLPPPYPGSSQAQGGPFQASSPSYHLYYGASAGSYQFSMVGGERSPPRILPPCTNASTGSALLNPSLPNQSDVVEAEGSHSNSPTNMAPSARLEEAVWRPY
# Target sequence (Q13951 whole entry, looked up, the tested form may be a part): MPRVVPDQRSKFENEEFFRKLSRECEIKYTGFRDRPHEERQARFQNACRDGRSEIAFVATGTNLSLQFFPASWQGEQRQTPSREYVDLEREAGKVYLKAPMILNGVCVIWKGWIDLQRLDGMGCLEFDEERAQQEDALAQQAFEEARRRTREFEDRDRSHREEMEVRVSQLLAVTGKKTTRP
#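 Assay system: Cerulean-tagged RUNX1 Runt domain (FRET donor) fusion protein / Amount: 100 nM each of Venus-CBFb and Cerulean-Runt domain / Medium: Tris buffer pH 7.5 with salts and BSA / Also added: Venus-CBFb 100 nM / Schedule: 1 h complex formation plus 1 h compound treatment, room temperature / Signal: FRET fluorescence / Read-out: loss of energy transfer signal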
# Runt-SMMHC FRET: Runt domain-CBFb-SMMHC interaction inhibition | 0.74% of 220,000 active | AID 1434 | Cerulean-Runt/Venus-CBFb-SMMHC FRET ratio 530/480, 1 h | inhibition, % at 20 µM | Q01196+Q13951;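 active = mean inhibition across duplicate retests at 20 µM reaching about 50%, limit read from the data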;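 note: 0% = DMSO wells and 100% = wells with excess untagged CBFb-SMMHC; inhibitors lower the FRET ratio by blocking Runt binding to CBFb-SMMHC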
# IMP-1 inhibitor: inhibitors of Pseudomonas aeruginosa IMP-1 metallo-beta-lactamase; AID 1556; purified IMP-1, nitrocefin hydrolysis, epi-absorbance fluorescence; 0.45% of 290,000 active; inhibition, % at 5.6 µM;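 active = inhibition above the mean plus 3 SD of all compounds in the same screening run, cut at about 4.5% in these data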;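 note: 0% = IMP-1 with DMSO and 100% = DMSO wells lacking enzyme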
#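 System: purified IMP-1; amount: IMP-1 0.2 nM before substrate addition; compound: single dose, 5.6 µM; times: 25 °C, 15 min preincubation, 25 min reaction; signal: Epi-absorbance via hydrolysed-nitrocefin quenching of white-plate fluorescence, 480/530 nm, EDTA stop; benchmarks: DMSO with and without IMP-1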
# RanGTP-Imp inh: disruptors of Ran-importin-beta complex formation – biochemical, FRET, CFP-Ran, YFP-importin-beta, homogeneous, primary screen; AID 2216; inhibition, % (test concentration not listed); cell-free CFP-Ran/YFP-importin-beta FRET ratio; 1.1% of 300,000 active;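 active = more than half of the replicate wells show a fall in the fluorescence ratio signal beyond about 16%, limit read from the data, passing the limit was not always enough; inconclusive = exactly half of the replicate wells pass the set limit; inactive = fewer than half of replicates pass the limit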;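 note: 0% = DMSO wells and 100% = Ran loaded with GDP instead of GTP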
# An asterisk follows results filed as active; u = inconclusive; x = not tested or not shown. Most compounds without a hit are left out; they make up all but 2.6% or so of the library.
SMILES,VIM-2 inhibitor,Runt-CBFb FRET,Runt-SMMHC FRET,IMP-1 inhibitor,RanGTP-Imp inh
COCCCn1c(C(=O)NCCN2CCOCC2)cc2c(=O)n3cccc(C)c3nc21,9.4*,x,x,0,2
Cc1cccn2c(=O)c(/C=C(\C#N)S(=O)(=O)c3ccccc3)c(Oc3ccc(Cl)cc3)nc12,0,-37,-86,-2,27*
COc1ccc(CCN(C)C2CCCN(S(=O)(=O)c3ccccc3)C2)cc1OC (stereo not drawn),2,x,x,-1,4
CCC12CN(C(=O)c3ccc(C)cc3)CC(CC)(CN(C(=O)c3ccc(C)cc3)C1)C2=O,-3,0,2,-2,3
COc1cc(C2=CCN(C(C)=O)CC2)ccc1OC(C)=O,x,x,x,x,3
CCOC(=O)C(NC=O)(NC(C)(C)C)C(=O)OCC,-2,-10,2,4.8*,6
Cc1ccc(CCC(=O)NCc2ccccc2)o1,-2,x,x,-2,1
CN(C)S(=O)(=O)c1ccc(NC(=O)c2ccc([N+](=O)[O-])cc2)cc1,-3,-2,-3,-1,-1
CCc1cccc(NS(=O)(=O)c2csc(C(N)=O)c2)c1,-4,x,x,-2,0
Cc1ccc(NC(=O)C2=C(C(=O)O)CCCC2)cc1Br,3,x,x,13*,1
Cc1csc(NC(=O)c2cc(=O)[nH]c3ccccc23)n1,0,30,69*,-3,4
Nc1c(-c2ccccc2)c(CN2CCOCC2)nn1-c1ccc(C(=O)O)cc1,-3,-1,1,-4,32*
CCCCOc1ccc(N=Cc2cccs2)cc1,-6,-1,2,-4,3
Cc1cc(=O)oc2cc3oc(=O)cc(C)c3cc12,0,x,x,-2,-2
CC(CNC(=O)CCC(=O)N1CCOc2ccccc21)c1ccccc1 (stereo not drawn),-3,x,x,-5,0
N=c1c(C(=O)NCc2ccc(F)cc2)cc2c(=O)n3ccccc3nc2n1CC1CCCO1 (stereo not drawn),-1,10,60*,-4,199*
O=C(NCCCN1CCOCC1)c1cc2nc(-c3ccco3)cc(C(F)(F)F)n2n1,12*,x,x,-2,8
Cc1csc(NC(=O)CSc2nc3ccccc3s2)n1,-1,0,-4,4.6*,2
CCOC(=O)/C=C1\SCC(=O)N1CC(=O)Nc1ccccc1OC(F)F,-3,-3,-4,2,150*
COC(=O)CSc1nc(N2CCOCC2)c2c(c1C#N)CC(C)(C)N(C)C2,-1,19,56*,1,18*
Cc1ccc(CNc2ccc3c(c2)ncn3C(C)(C)C)cc1,-4,7,43,-4,36*
N#Cc1c2ccc(OCC(=O)NCc3ccco3)cc2n2ccccc12,1,x,x,-2,21*
S=c1[nH]nc(-c2ccco2)n1/N=C/c1cccc(Cl)c1,9.1*,12,7,-4,-2
Nc1ccc(-n2c(N)c(C(=O)NCc3ccc4c(c3)OCO4)c3nc4ccccc4nc32)cc1,-1,x,x,-3,1
C[n+]1ccc(/C=C/c2ccc(Br)cc2)cc1,-3,-5,7,8.3*,-1
SMILES,VIM-2 inhibitor,Runt-CBFb FRET,Runt-SMMHC FRET,IMP-1 inhibitor,RanGTP-Imp inh
COc1ccccc1C(c1c(O)nc(SC)[nH]c1=O)c1c(O)nc(SC)[nH]c1=O,x,x,x,x,0
CCC(NC(=S)NCc1ccc(F)cc1)c1ccc(C)cc1 (stereo not drawn),-4,x,x,-4,-1
O=C(Nc1ccc(N2CCN(C(=O)c3cccs3)CC2)cc1)c1ccc(F)cc1,0,x,x,1,4
Cc1ccc2nc3c(cc(C(=O)NCc4ccco4)c(=N)n3C3CCCC3)c(=O)n2c1,7,x,x,-1,187*
Cc1csc(SC(C)C(=O)NCC2CCCO2)n1 (stereo not drawn),x,x,x,x,2
COc1cccc(CC(=O)NNC(=O)c2c(-c3ccccc3)noc2C)c1,-4,0,2,-5,2
Cc1cc2c(SCC(=O)NCC3CCCO3)ncnc2s1 (stereo not drawn),1,x,x,0,-2
O=C(CN1C(=O)COc2ccc(S(=O)(=O)N3CCCCC3)cc21)NCc1ccc(F)cc1,-3,x,x,0,51*
N#Cc1c(N)c(C#N)c(-c2ccc(O)cc2)c2c1CCCC2,3,-1,0,-1,-5
